ChEMBL document CHEMBL2157866, “Virtual screening and computational optimization for the discovery of covalent prolyl oligopeptidase inhibitors with activity in human cells” (J Med Chem, 2012)

Assays:
[1] = Half life in rat liver microsomes at 1 uM after 30 mins by LC-MSD method; assay type: ADME, Microsome
In short: (§1)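 Test compound at 1 μM in 0.1 M KH2PO4 pH 7.4 with liver microsomes (0.5618 mg/mL) at 37 °C. Reaction started with NADPH. Aliquots taken at 0, 10, 20 and 30 min and quenched into equal-volume acetonitrile. Samples centrifuged at 9000g, 4 °C, and supernatants analysed by LC-MSD.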

[2] = Half life in human liver microsomes at 1 uM after 30 mins by LC-MSD method; assay type: ADME, Microsome; in short: as §1
[3] = Intrinsic clearance in rat liver microsomes at 1 uM after 30 mins by LC-MSD method; assay type: ADME, Microsome; details: read-out: CLH; in short: as §1
[4] = Intrinsic clearance in human liver microsomes at 1 uM after 30 mins by LC-MSD method; assay type: ADME, Microsome; details: read-out: CLH; in short: as §1
[5] = molecular target: T1, Prolyl endopeptidase FAP (Homo sapiens, UniProt Q12884); experiment: Inhibition at human recombinant FAPalpha
T1 sequence (Q12884 whole entry): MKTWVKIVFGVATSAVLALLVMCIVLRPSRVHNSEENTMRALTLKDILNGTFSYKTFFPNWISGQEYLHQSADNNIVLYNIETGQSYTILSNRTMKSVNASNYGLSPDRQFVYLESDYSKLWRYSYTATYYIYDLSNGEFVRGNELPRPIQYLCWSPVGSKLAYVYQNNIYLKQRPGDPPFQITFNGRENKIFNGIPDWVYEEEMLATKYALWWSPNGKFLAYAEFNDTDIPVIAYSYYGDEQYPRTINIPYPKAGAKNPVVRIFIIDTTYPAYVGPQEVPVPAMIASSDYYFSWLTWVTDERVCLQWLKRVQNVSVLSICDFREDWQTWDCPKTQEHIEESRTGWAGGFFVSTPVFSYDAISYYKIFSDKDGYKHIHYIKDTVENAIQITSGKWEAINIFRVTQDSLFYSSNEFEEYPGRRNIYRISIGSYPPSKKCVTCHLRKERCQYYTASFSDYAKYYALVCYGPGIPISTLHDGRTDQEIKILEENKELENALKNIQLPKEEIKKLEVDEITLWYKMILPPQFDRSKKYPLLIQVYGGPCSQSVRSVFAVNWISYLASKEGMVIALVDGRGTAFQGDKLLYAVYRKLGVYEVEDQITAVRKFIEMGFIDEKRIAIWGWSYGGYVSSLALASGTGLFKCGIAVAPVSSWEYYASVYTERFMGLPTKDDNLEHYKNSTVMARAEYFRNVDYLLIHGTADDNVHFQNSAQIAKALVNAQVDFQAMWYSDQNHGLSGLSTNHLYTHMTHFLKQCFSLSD
In short: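 Recombinant human FAPα diluted in PBS with 1 mg/mL BSA. Setup as for cell extracts: inhibitor preincubated 5–10 min at room temperature, then Z-Gly-Pro-AMC at 10 μM final. AMC fluorescence (ex/em 360/460 nm) recorded for 30 min at 37 °C.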

Row | Structure (SMILES) | half-life at 1 µM [1] [min] | half-life at 1 µM [2] [min] | microsomal CLint at 1 µM [3] [µL/min/mg] | microsomal CLint at 1 µM [4] [µL/min/mg] | IC50 [5] [µM]
1 | N#C[C@@H]1CS[C@H]2C[C@@H](NC(=O)OCc3ccccc3)C(=O)N12 |  | 134 |  | 10 | 
2 | O=C(NCc1ccccc1)c1ccccc1C(=O)N1CCCCC1 | 4 | 16 | 311 | 89 | 
3 | N#C[C@@H]1CCCN1C(=O)c1ccccc1C(=O)NCc1ccccc1 | 38 | 31 | 37 | 44 | > 100

Results, then the compound that gave them:

Row | half-life at 1 µM [1] [min] | half-life at 1 µM [2] [min] | microsomal CLint at 1 µM [3] [µL/min/mg] | microsomal CLint at 1 µM [4] [µL/min/mg] | IC50 [5] [µM] | Structure (SMILES)
4 | 23 | 98 | 62 | 14 | > 100 | O=C(c1cccc2c1C(=O)N(Cc1ccccc1)C2)N1CCCC1
5 | 17 | 55 | 83 | 25 |  | O=C(NCc1ccccc1)c1ccccc1C(=O)N1CCCC1
6 | 35 | 111 | 39 | 13 | > 100 | N#C[C@@H]1CCCN1C(=O)c1cccc2c1C(=O)N(Cc1ccccc1)C2
